Data published in ChEMBL document CHEMBL1145520, “RAS-RAF-MEK-dependent oxidative cell death involving voltage-dependent anion channels” (Nature, 2007).
The source made the active and inactive calls. No cut-off for these calls is given here.

Assays:
BJ [1] = assay: Induction of cell death in human BJ cells expressing TERT, LT, ST and RAS G12V mutant genes cells in presence of MEK inhibitor 2 by trypan blue exclusion method; format: functional, cell-based
BJ [2] = assay: Induction of mitochondrial structural integrity loss in human BJ cells expressing TERT, LT, ST and RAS G12V mutant genes cells at 37 uM after 10 hrs; format: functional, cell-based
In short: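 BJ-TERT/LT/ST/RASV12 cells exposed 10 h to erastin (37 µM per legend; 20 µg/ml in methods), then fixed in 2.5% glutaraldehyde in 0.1 M Sorenson's buffer pH 7.2 and post-fixed in 1% OsO4. Sections stained with uranyl acetate/lead citrate.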

[3] = molecular target: Non-selective voltage-gated ion channel VDAC2 (Homo sapiens, UniProt P45880); assay: Binding affinity to human VDAC2
BJ [4] = assay: Induction of pro-caspase 3 cleavage in human BJ cells expressing TERT, LT, ST and RAS G12V mutant genes; format: functional, cell-based
In short: (§1)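 Cells either untreated, given staurosporine, or given erastin for 6–10 h, then lysed in HEPES pH 7.4 buffer with phosphatase and protease inhibitors. Lysates run on SDS-PAGE, blotted to PVDF, probed with antibodies detecting active caspase-3, with actin as loading control. Bands read on infrared imager.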

BJ [5] = assay: Induction of cell death in human BJ cells expressing TERT, LT, ST and RAS G12V mutant genes cells at 9 uM; format: functional, cell-based
BJ [6] = assay: Prevention of induction of cell death in human BJ cells expressing TERT, LT, ST and RAS G12V mutant genes cells after 24 hrs in presence of alpha-tocopherol; format: functional, cell-based
In short: (§2)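 BJ-TERT/LT/ST/RASV12 cells treated 24 h with erastin across roughly 1–2.5 µM, together with DMSO or an antioxidant (α-tocopherol, BHT or β-carotene). Viability read afterwards.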

BJ [7] = assay: Prevention of induction of cell death in human BJ cells expressing TERT, LT, ST and RAS G12V mutant genes cells after 24 hrs in presence of beta-carotene; format: functional, cell-based; in short: as §2
BJ [8] = assay: Effect on intracellular oxidative species in TERT expressing human BJ cells at 4.6 uM; format: functional, cell-based
In short: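 Cells seeded at 3 × 10^5 per 60 mm dish were grown overnight, then exposed to 4.6 erastin for 2–12 h; H2O2 for 5 min served as positive control. Cells were loaded with H2DCF-DA for 10 min, trypsinized, PBS-washed and stained with propidium iodide. Read-out was flow cytometry as percent of cells with DCF fluorescence in gate M1; n = 2.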

A673 [9] = assay: Induction of PARP1 cleavage in human A673 cells; format: functional, cell-based
In short: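 Cells were left untreated or given staurosporine or erastin for 6 or 8 h. Lysates were analysed by western blot for full-length and cleaved PARP1, with actin as loading control.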

BJ [10] = assay: Induction of cytochrome c release in mitochondrial fraction of human BJ cell expressing TERT, LT, ST and RAS G12V mutant genes at 20 ug/ml; format: functional, cell-based
In short: (§3)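 BJ-TERT/LT/ST/RASV12 cells seeded 3 × 10^6 per dish, incubated overnight at 37 °C, 5% CO2, then exposed to erastin 20 µg/ml for 6–26 h. Fractionated on ice by needle lysis: nuclei spun out at 400g, mitochondria pelleted at 10,500g. Cytochrome c detected by western blot in cytosolic and mitochondrial fractions.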

BJ [11] = assay: Induction of cytochrome c release in cytosolic fraction of human BJ cells expressing TERT, LT, ST and RAS G12V mutant genes at 20 ug/ml; format: functional, cell-based; in short: as §3
A673 [12] = assay: Induction of pro-caspase 3 cleavage in human A673 cells; format: functional, cell-based; in short: as §1
HT-1080 [13] = assay: Induction of pro-caspase 3 cleavage in human HT1080 cells; format: functional, cell-based; in short: as §1
BJ [14] = assay: Induction of cell death in TERT expressing human BJ cells; format: functional, cell-based
BJ [15] = assay: Induction of cell death in human BJ cells expressing TERT, LT, ST and RAS G12V mutant genes; format: functional, cell-based
[16] = Induction of cell death in human EWS502 cells; format: functional, cell-based
[17] = molecular target: T1, Mitogen-activated protein kinase; ERK1/ERK2 (Homo sapiens) (UniProt P27361+P28482); assay: Effect on ERK1/2 phosphorylation in human EWS502 cells by Western blot; format: cell-based
In short: (§4)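 Washed cells were lysed in pH 7.4 HEPES buffer containing orthovanadate, NaF, pyrophosphate, β-glycerophosphate and protease inhibitors. Lysates were run on SDS-PAGE, transferred to PVDF and blocked 1 h at room temperature. Blots were probed with a multiplex phospho-signalling antibody cocktail and read by infrared fluorescence scanning.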

[18] = molecular target: T1, Mitogen-activated protein kinase; ERK1/ERK2 (Homo sapiens); assay: Effect on ERK1/2 phosphorylation in human HT1080 cells by Western blot; format: cell-based; conditions: HT-1080; in short: as §4
[19] = molecular target: T1, Mitogen-activated protein kinase; ERK1/ERK2 (Homo sapiens); assay: Effect on ERK1/2 phosphorylation in human SKES1 cells by Western blot; format: cell-based; in short: as §4
[20] = molecular target: T1, Mitogen-activated protein kinase; ERK1/ERK2 (Homo sapiens); assay: Effect on ERK1/2 phosphorylation in human […] cells by Western blot; format: cell-based; conditions: SK-N-MC; in short: as §4
[21] = molecular target: T1, Mitogen-activated protein kinase; ERK1/ERK2 (Homo sapiens); assay: Effect on ERK1/2 phosphorylation in human TC71 cells by Western blot; format: cell-based; in short: as §4
[22] = molecular target: T1, Mitogen-activated protein kinase; ERK1/ERK2 (Homo sapiens); assay: Effect on ERK1/2 phosphorylation in human U937 cells by Western blot; format: cell-based; conditions: U-937; in short: as §4
SK-LMS-1 = assay: Induction of cell death in human SKLMS1 cells; format: functional, cell-based
[23] = Induction of cell death in human MES-SA cells; format: functional, cell-based
U2OS = assay: Induction of cell death in human U2OS cells; format: functional, cell-based
HeLa = assay: Induction of cell death in human HeLa cells; format: functional, cell-based
[24] = Induction of cell death in human Hs51.T cells; format: functional, cell-based
HCT-116 = assay: Induction of cell death in human HCT116 cells; format: functional
SW982 = assay: Induction of cell death in human SW982 cells; format: functional
BJ [25] = assay: Induction of cell death in human BJ cells expressing TERT, LT, ST and RAS G12V mutant genes at 13 uM; format: functional
BJ [26] = assay: Induction of cell death in human BJ cells expressing TERT, LT, ST and RAS G12V mutant genes in presence of MEK inhibitor by trypan blue exclusion method; format: functional, cell-based
In short: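 BJ-TERT/LT/ST/RASV12 cells were co-treated for 48 h with 1.5 µM erastin plus 20 µM U0126, 10 µM MEK inhibitor I or 50 µM MEK1/2 inhibitor. Viability was measured by automated Trypan blue exclusion of trypsinized cells resuspended in growth medium; n = 2 or 3.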

HT-1080 [27] = assay: Induction of cell death in human HT1080 cells in presence of MEK inhibitor by trypan blue exclusion method; format: functional, cell-based
HL-60 = assay: Induction of cell death in human HL60 cells; format: functional
HT-1080 [28] = assay: Induction of cell death in human HT1080 cells; format: functional, cell-based
SK-N-MC = assay: Induction of cell death in human SK-N-MC cells; format: functional, cell-based
[29] = Induction of cell death in human TC32 cells; format: functional, cell-based, TC-32
[30] = Induction of cell death in human TC71 cells; format: functional, cell-based

T1 sequence (P27361 whole entry, looked up): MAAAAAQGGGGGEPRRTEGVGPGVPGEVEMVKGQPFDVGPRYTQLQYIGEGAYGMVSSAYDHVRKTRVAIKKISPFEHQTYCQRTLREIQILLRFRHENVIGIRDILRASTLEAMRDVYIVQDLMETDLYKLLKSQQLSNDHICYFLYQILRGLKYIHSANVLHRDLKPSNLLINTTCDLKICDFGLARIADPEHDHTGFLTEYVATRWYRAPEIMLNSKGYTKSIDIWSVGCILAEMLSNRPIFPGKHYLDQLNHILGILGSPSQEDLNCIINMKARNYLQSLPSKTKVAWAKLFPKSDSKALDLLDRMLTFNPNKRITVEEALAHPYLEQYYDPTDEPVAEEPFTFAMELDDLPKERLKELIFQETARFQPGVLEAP
T1 sequence (P28482 whole entry, looked up): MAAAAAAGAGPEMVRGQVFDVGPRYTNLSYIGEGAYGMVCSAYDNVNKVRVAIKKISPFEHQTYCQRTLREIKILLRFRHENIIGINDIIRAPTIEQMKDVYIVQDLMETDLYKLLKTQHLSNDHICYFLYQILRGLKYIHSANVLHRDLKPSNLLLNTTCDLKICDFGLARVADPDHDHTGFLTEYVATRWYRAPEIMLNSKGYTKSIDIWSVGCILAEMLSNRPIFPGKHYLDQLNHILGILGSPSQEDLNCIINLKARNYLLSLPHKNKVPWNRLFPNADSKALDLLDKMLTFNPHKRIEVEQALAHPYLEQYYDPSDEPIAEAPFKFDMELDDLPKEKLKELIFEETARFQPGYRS
Chain of Non-selective voltage-gated ion channel VDAC2 (P45880 whole entry): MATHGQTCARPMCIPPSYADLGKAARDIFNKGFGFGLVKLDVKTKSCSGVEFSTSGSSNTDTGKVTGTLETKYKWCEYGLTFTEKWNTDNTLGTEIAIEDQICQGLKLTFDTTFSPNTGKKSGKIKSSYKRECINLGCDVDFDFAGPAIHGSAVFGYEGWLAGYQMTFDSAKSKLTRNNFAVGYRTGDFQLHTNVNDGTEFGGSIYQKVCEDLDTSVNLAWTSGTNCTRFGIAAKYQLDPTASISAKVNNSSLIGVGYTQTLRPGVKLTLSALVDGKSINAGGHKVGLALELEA

With `CCOc1ccccc1-n1c(C(C)N2CCN(C(=O)COc3ccc(Cl)cc3)CC2)nc2ccccc2c1=O` (centres undefined) [ERASTIN] the IC50 (BJ [1]) was 0.9 µM, the Activity (BJ [2]) was “Active” and the Kd [3] was 0.112 µM. For the same molecule, the Activity (BJ [4]) was “inactive”, the Activity (BJ [5]) was “Active” and the Activity (BJ [6]) was “Active”. For the same molecule, the Activity (BJ [7]) was “Active”, the Activity (BJ [8]) was “inactive” and the Activity (A673 [9]) was “inactive”. For the same molecule, the Activity (BJ [10]) was “inactive”, the Activity (BJ [11]) was “inactive” and the Activity (A673 [12]) was “inactive”. For the same molecule, the Activity (HT-1080 [13]) was “inactive”, the Activity (BJ [14]) was 22% and the EC50 (BJ [14]; Homo sapiens, BJ) was 10 µM. The Activity (BJ [15]) was 100%, the EC50 (BJ [15]; Homo sapiens, BJ) was 6 µM and the Activity [16] was 42%. The EC50 ([16]; Homo sapiens, EWS502) was 10 µM, the Activity [17] was 0.12 a.u and the Activity [18] was 0.53 a.u. It also gave an Activity [19] of 0.25 a.u, an Activity [20] of 0.05 a.u and an Activity [21] of 0.23 a.u. For the same molecule, the Activity [22] was 0.27 a.u, the Activity (SK-LMS-1) was 100% and the EC50 (SK-LMS-1; Homo sapiens, SK-LMS-1) was 6 µM. The Activity [23] was 100%, the EC50 ([23]; Homo sapiens, MES-SA) was 3 µM and the Activity (U2OS) was 96%. It also gave an EC50 (U2OS; Homo sapiens, U2OS) of 6 µM, an Activity (HeLa) of 94% and an EC50 (HeLa; Homo sapiens, HeLa) of 0.6 µM. The Activity [24] was 88%, the EC50 ([24]; Homo sapiens) was 12 µM and the Activity (HCT-116) was 0%. It also gave an Activity (SW982) of 0%, an Activity (BJ [25]) of 100% and an IC50 (BJ [26]) of 2.6 µM. For the same molecule, the IC50 (HT-1080 [27]) was 2.5 µM, the Activity (HL-60) was 0% and the Activity (HT-1080 [28]) was 98%. For the same molecule, the EC50 (HT-1080 [28]; Homo sapiens, HT-1080) was 2 µM, the Activity (SK-N-MC) was 95% and the EC50 (SK-N-MC; Homo sapiens, SK-N-MC) was 10 µM. It also gave an Activity [29] of 88%, an EC50 ([29]; Homo sapiens, TC-32) of 8 µM and an Activity [30] of 92%. For the same molecule, the EC50 ([30]; Homo sapiens, TC-71) was 10 µM.
